Measurements taken from ChEMBL document CHEMBL1139832, “Selective angiotensin II AT(2) receptor agonists devoid of the imidazole ring system” (Bioorg Med Chem, 2007).
The source made the active and inactive calls. The rule behind the calls is not given here.

How the values were obtained:
[1] = Displacement of [125I]Ang 2 from AT2 receptor in pig uterus membranes; assay type: cell membranes, Sus scrofa, Membrane
How it was run: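 Porcine uterine myometrial membranes (10 mg original tissue), with 1 µM losartan to block AT1, incubated with [125I]Ang II (0.03 nM) and varying test compound in Tris–HCl pH 7.4 buffer with NaCl, MgCl2, EDTA, bacitracin and BSA; 25 °C, 1.5 h. Filtered, gamma counted. Nonspecific binding with 1 µM Ang II. Ki via Cheng–Prusoff (Kd 0.73 nM), one-site fit; triplicate.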

[2] = target: T1, Type-1 angiotensin II receptor A (Rattus norvegicus, UniProt P25095); experiment: Displacement of [125I]Ang 2 from AT1 receptor in rat liver membranes; assay type: cell membranes, Membrane
T1 sequence (P25095 whole entry): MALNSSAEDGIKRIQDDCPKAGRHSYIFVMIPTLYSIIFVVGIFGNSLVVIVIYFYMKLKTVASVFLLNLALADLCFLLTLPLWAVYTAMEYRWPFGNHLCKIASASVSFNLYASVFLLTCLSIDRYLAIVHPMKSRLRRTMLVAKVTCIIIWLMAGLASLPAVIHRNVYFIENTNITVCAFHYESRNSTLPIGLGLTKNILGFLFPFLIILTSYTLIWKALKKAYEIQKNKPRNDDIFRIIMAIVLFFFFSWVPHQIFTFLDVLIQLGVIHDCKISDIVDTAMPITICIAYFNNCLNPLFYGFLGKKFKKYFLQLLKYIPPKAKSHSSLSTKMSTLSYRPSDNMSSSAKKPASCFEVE
How it was run: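 Rat liver membranes (5 mg original tissue) incubated with [125I]Ang II (0.03 nM) and varying test compound in 50 mM Tris–HCl pH 7.4, 100 mM NaCl, 10 mM MgCl2, 1 mM EDTA, 0.025% bacitracin, 0.2% BSA; 25 °C for 2 h. Filtered onto polyethylamine-soaked GF/B filters, gamma counting. Nonspecific binding with 1 µM Ang II; triplicate.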

NG108-15 [3] = experiment: Induction of neurite outgrowth in NG108-15 cells at 1 nM after 3 days; assay type: functional, cell-based
How it was run: (§1)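 NG108-15 neuroblastoma×glioma cells (AT2 only; DMEM, 10% FBS, HAT) plated at 3.6·10⁴ cells/35 mm dish, then treated daily for 3 days, alone or with PD 123,319 added 30 min beforehand. Examined by phase-contrast microscopy.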

NG108-15 [4] = experiment: Induction of neurite outgrowth in NG108-15 cells at 0.1 uM after 3 days; assay type: functional, cell-based; how it was run: as §1

## CCCCOC(=O)NS(=O)(=O)c1sc(CC(C)C)cc1-c1ccc(CC(=O)NC)cc1
[1]
  Ki: 80 nM
[2]
  Ki: > 10000 nM

## CCCCOC(=O)NS(=O)(=O)c1sc(CC(C)C)cc1-c1ccc(CC(=O)Nc2ccc(C)cc2)cc1
[1]
  Ki: 58 nM
[2]
  Ki: > 10000 nM

## CCCCOC(=O)NS(=O)(=O)c1sc(CC(C)C)cc1-c1ccc(CN(C)C(=O)CCCC)cc1
[1]
  Ki: 12 nM
[2]
  Ki: > 10000 nM

## CCCCOC(=O)NS(=O)(=O)c1sc(CC(C)C)cc1-c1ccc(CNC(C)=O)cc1
[1]
  Ki: 5.8 nM
[2]
  Ki: > 10000 nM

## CCCCOC(=O)NS(=O)(=O)c1sc(CC(C)C)cc1-c1ccc(CN(C)C)cc1
[1]
  Ki: > 10000 nM
[2]
  Ki: > 10000 nM

## CCCCOC(=O)NS(=O)(=O)c1sc(CC(C)C)cc1-c1ccc(CN(C)C(=O)OCC)cc1
[1]
  Ki: 9.7 nM
[2]
  Ki: > 10000 nM

## CCCCOC(=O)NS(=O)(=O)c1sc(CC(C)C)cc1-c1ccc(CN(CC)C(=O)c2cccs2)cc1
[1]
  Ki: 138 nM
[2]
  Ki: > 10000 nM

## CCCCOC(=O)NS(=O)(=O)c1sc(CC(C)C)cc1-c1ccc(CC(N)=O)cc1
[1]
  Ki: 51 nM
[2]
  Ki: > 10000 nM

## CCCCCCNC(=O)Cc1ccc(-c2cc(CC(C)C)sc2S(=O)(=O)NC(=O)OCCCC)cc1
[1]
  Ki: 158 nM
[2]
  Ki: > 10000 nM

## CCCCOC(=O)NS(=O)(=O)c1sc(CC(C)C)cc1-c1ccc(CN(Cc2cccnc2)C(C)=O)cc1
[1]
  Ki: 59 nM
[2]
  Ki: > 10000 nM

## CCCCOC(=O)NS(=O)(=O)c1sc(CC(C)C)cc1-c1ccc(CN(Cc2cccnc2)C(=O)c2ccccc2)cc1
[1]
  Ki: 404 nM
[2]
  Ki: > 10000 nM

## CCCCOC(=O)NS(=O)(=O)c1sc(CC(C)C)cc1-c1ccc(CN(C)OC)cc1
NG108-15 [3]
  Activity: Active
[1]
  Ki: 2.8 nM
[2]
  Ki: > 10000 nM

## CCCCOC(=O)NS(=O)(=O)c1sc(CC(C)C)cc1-c1csc(CN(C)C(C)=O)c1
[1]
  Ki: > 10000 nM
[2]
  Ki: > 10000 nM

## CCCCOC(=O)NS(=O)(=O)c1sc(CC(C)C)cc1-c1ccc(CC(=O)N2CCSC2)cc1
[1]
  Ki: 133 nM
[2]
  Ki: > 10000 nM

## CCCCOC(=O)NS(=O)(=O)c1sc(CC(C)C)cc1-c1ccc(CN(Cc2ccccc2)C(=O)CCCC)cc1
[1]
  Ki: 84 nM
[2]
  Ki: > 10000 nM

## CCCCOC(=O)NS(=O)(=O)c1sc(CC(C)C)cc1-c1ccc(CC(=O)N(c2ccccc2)c2ccccc2)cc1
[1]
  Ki: 219 nM
[2]
  Ki: > 10000 nM

## CCCCOC(=O)NS(=O)(=O)c1sc(CC(C)C)cc1-c1ccc(CC(=O)N(C)C)cc1
[1]
  Ki: 7 nM
NG108-15 [4]
  Activity: Active
[2]
  Ki: > 10000 nM

## CCCCOC(=O)NS(=O)(=O)c1sc(CC(C)C)cc1-c1ccc(CC(=O)N(C)CCCC)cc1
[1]
  Ki: 367 nM
[2]
  Ki: > 10000 nM

## CCCCOC(=O)NS(=O)(=O)c1sc(CC(C)C)cc1-c1ccc(CN(C)CC#N)cc1
[1]
  Ki: > 10000 nM
[2]
  Ki: > 10000 nM

## CCCCOC(=O)NS(=O)(=O)c1sc(CC(C)C)cc1-c1ccc(CC(=O)NCc2ccccc2)cc1
[1]
  Ki: 221 nM
[2]
  Ki: > 10000 nM

## CCCCOC(=O)NS(=O)(=O)c1sc(CC(C)C)cc1-c1ccc(CN(C)C(C)=O)cc1
NG108-15 [3]
  Activity: Active
[1]
  Ki: 8.8 nM
[2]
  Ki: > 10000 nM

## CCCCOC(=O)NS(=O)(=O)c1sc(CC(C)C)cc1-c1ccc(CN(C)S(C)(=O)=O)cc1
[1]
  Ki: 32 nM
[2]
  Ki: > 10000 nM

## CCCCOC(=O)NS(=O)(=O)c1sc(CC(C)C)cc1-c1ccc(CN(Cc2ccccc2)C(C)=O)cc1
[1]
  Ki: 200 nM
[2]
  Ki: > 10000 nM

## CCCCOC(=O)NS(=O)(=O)c1sc(CC(C)C)cc1-c1ccc(CN(C(=O)c2ccccc2)c2ccc(C)cc2)cc1
[1]
  Ki: 46 nM
[2]
  Ki: > 10000 nM

## CCCCOC(=O)NS(=O)(=O)c1sc(CC(C)C)cc1-c1ccc(CN(C)C=O)cc1
[1]
  Ki: 3.1 nM
[2]
  Ki: > 10000 nM

## CCCCOC(=O)NS(=O)(=O)c1sc(CC(C)C)cc1-c1ccc(CN(C)C(C)=O)o1
NG108-15 [3]
  Activity: Active
[1]
  Ki: 9.1 nM
[2]
  Ki: > 10000 nM

## CCCCOC(=O)NS(=O)(=O)c1sc(CC(C)C)cc1-c1ccc(CN(C(C)=O)c2ccc(C)cc2)cc1
[1]
  Ki: 60 nM
[2]
  Ki: > 10000 nM

## CCCCOC(=O)NS(=O)(=O)c1sc(CC(C)C)cc1-c1ccc(CC(=O)N(CC)Cc2ccccc2)cc1
[1]
  Ki: 322 nM
[2]
  Ki: > 10000 nM

## CCCCOC(=O)NS(=O)(=O)c1sc(CC(C)C)cc1-c1ccc(CC(=O)N(Cc2ccccc2)Cc2ccccc2)cc1
[1]
  Ki: 185 nM
[2]
  Ki: > 10000 nM

## CCCCOC(=O)NS(=O)(=O)c1sc(CC(C)C)cc1-c1ccc(CN(CC)C(C)=O)cc1
[1]
  Ki: 126 nM
[2]
  Ki: > 10000 nM

## CCCCOC(=O)NS(=O)(=O)c1sc(CC(C)C)cc1-c1ccc(CC(=O)N2CCOCC2)cc1
[1]
  Ki: 124 nM
[2]
  Ki: > 10000 nM

## CCCCOC(=O)NS(=O)(=O)c1sc(CC(C)C)cc1-c1ccc(CN(C)C(C)=O)cn1
[1]
  Ki: > 10000 nM
[2]
  Ki: > 10000 nM
